# Columns and labels:
# [1] = test system: HRECs; conditions: ref Basavarajappa et al., 2017; cited from earlier work
# [2] = test system: Human Retinal Endothelial Cell (HREC); conditions: HRECs; ref Basavarajappa et al., 2017; cited from earlier work
# [3] = test system: HRECs; conditions: ref Basavarajappa et al., 2017; cited from earlier work; remark: listed apart in the source
# [4] = test system: ARPE19 cells; conditions: ref Basavarajappa et al., 2017; cited from earlier work
# [5] = test system: iCEC2 choroidal endothelial cells; assay: iCEC2 proliferation assay; assay type: cell-based, human; conditions: 48 hour treatment
# [6] = molecular target: T1, recombinant FECH (Homo sapiens, UniProt P22830); assay: FECH enzymatic activity assay; assay type: biochemical; conditions: for inhibitory activity against recombinant FECH: qualitative
# T1 sequence (P22830 55-423): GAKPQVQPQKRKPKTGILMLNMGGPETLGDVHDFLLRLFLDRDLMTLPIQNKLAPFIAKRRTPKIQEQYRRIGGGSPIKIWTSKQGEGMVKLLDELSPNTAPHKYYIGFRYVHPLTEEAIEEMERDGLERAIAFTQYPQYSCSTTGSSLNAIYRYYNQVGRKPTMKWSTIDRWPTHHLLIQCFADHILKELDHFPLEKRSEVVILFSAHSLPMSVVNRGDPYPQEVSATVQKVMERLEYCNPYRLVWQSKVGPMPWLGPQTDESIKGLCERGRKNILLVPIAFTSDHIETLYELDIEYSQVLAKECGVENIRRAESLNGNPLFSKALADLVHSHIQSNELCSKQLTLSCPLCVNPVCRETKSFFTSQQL
# [7] = test system: Human Retinal Endothelial Cell (HREC); assay: HREC proliferation assay; assay type: cell-based; conditions: 48 hour treatment, qualitative
# [8] = molecular target: T1, recombinant FECH; assay: 4e-FECH enzyme kinetic analysis; assay type: biochemical; conditions: vs. substrate mesoporphyrin IX; Vmax consistent, KM increased
# [9] = test system: HRECs; assay: Scratch wound migration assay; assay type: cell-based, human; conditions: 8 hour treatment, dose dependent
# Summary of the method: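 HRECs were grown to confluence in 96-well plates at 37°C, scratched down the well centre with a pipette tip, and treated with test compound. Brightfield images were taken at 8 h. Cells migrating into the scratch were counted manually in six images per treatment and normalised to DMSO. Replicate runs were live-imaged. n=4 technical.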
# [10] = test system: HRECs; assay: Matrigel-based tube formation assay; assay type: cell-based, human; conditions: 8 hour treatment, qualitative
# Summary of the method: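 Matrigel was solidified 20 min at 37°C. HRECs were added at 15,000/well in EGM-2 and dosed with test compound in DMSO. Tubes were watched by brightfield every 2 h and imaged at 8 h. Total tubule length from six images per treatment was normalised to DMSO controls. n=6 technical.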
# [11] = test system: ARPE19 cells; assay: ARPE19 proliferation assay; assay type: cell-based, human; conditions: 48 hour treatment
# [12] = test system: COXIV subunit I expression in HRECs; assay: Immunoblot for hemoprotein COXIV subunit I; assay type: cell-based, human; conditions: 16 hours, dose dependent (10, 30 or 100 μM)
# Summary of the method: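 HRECs were treated 16 h with test compound (10, 30 or 100 μM), a reference FECH inhibitor (10 μM) or DMSO. Arms were: 6 h pretreatment with 100 μM succinylacetone or water, or after treatment, medium replaced by EBM-2 with 0.2% serum and 10 μM hemin. Lysate protein (40 μg) was run on 12% SDS-PAGE and PVDF, probed with anti-COX4I1 (1:1000) and β-actin (1:2000). n=3 biological.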
# [13] = molecular target: dopamine D2 receptor DRD2S (Homo sapiens, UniProt P14416); assay: SafetyScan off-target analysis, DRD2S; assay type: cell-based
# [14] = test system: PPIX and heme in HRECs; assay: Porphyrin and heme analysis; assay type: cell-based, human; conditions: 30 μM 4e ± 1 mM 5-ALA
# Summary of the method: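 HRECs were grown to 80% confluence and serum-starved overnight. Cells received DMSO or 30 μM test compound for 1 h, then 1 mM 5-ALA or water for a further 2 h. They were pelleted in cold PBS and frozen. Heme and porphyrins were quantified by a core facility following its posted protocols. n=3.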
# [15] = test system: choroidal neovascularization
# [16] = test system: HRECs; assay: In vitro apoptosis assays; assay type: cell-based, human; conditions: 16 hour treatment, 10, 30 and 100 μM
# Summary of the method: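 HRECs on coated chamber slides, 70% confluent, were treated 16 h with vehicle, test compound (10, 30, 100 μM), or positive controls (1 μM staurosporine for caspase, 10 μM DNase I for TUNEL). After 4% PFA fixation: Triton permeabilisation, anti-cleaved caspase-3 (1:200, overnight, 4°C), fluorescent secondary and Hoechst; or a Click-iT TUNEL kit. Stained cells were counted as % of nuclei in three 40x fields. Three biological repeats.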
# [17] = test system: FECH activity in HRECs (PPIX accumulation); assay: Protoporphyrin IX buildup assay; assay type: cell-based, human; conditions: highest dose, co-treated with 5-ALA, 3 hour treatment, vs. DMSO
# [18] = recombinant FECH activity assay
# Sequence of dopamine D2 receptor DRD2S (P14416 1-414 isoform P14416-2): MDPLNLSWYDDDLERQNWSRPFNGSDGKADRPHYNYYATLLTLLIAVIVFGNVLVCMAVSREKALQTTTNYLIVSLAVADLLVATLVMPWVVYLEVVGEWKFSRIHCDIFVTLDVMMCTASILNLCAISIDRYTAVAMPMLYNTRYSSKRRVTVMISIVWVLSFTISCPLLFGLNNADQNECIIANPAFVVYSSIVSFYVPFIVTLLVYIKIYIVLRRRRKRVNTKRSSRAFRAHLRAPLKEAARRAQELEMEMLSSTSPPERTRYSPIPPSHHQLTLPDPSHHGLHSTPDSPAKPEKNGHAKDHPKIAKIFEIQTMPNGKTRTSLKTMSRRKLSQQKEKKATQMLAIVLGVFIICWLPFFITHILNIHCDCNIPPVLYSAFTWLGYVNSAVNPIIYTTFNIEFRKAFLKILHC
compound,measurement,setting,value
N-methylprotoporphyrin [NMPP],"inhibition of HREC tube formation, active concentrations",[1],single-digit micromolar concentrations
same,GI50,[2],30 µM
same,"inhibition of HREC migration, active concentrations",[3],single-digit micromolar concentrations
same,proliferation of ARPE19 cells,[4],did not block proliferation
same,proliferation of iCEC2 cells,[5],antiproliferative
same,FECH activity inhibition,"[6]; 10 μM, positive control in the screen",completely inhibited
same,IC50,[6]; [18],450 nM
"CCCc1cc(=O)n2nc(CNc3ccc(F)c(F)c3)nc2[nH]1 [5k, 2-(((3,4-Difluorophenyl)amino)methyl)-5-propyl-[1,2,4]triazolo[1,5-a]pyrimidin-7(4H)-one]",HREC proliferation (antiproliferative effect),[7],did not affect HREC proliferation
same,inhibitory activity against recombinant FECH,[6],strongest inhibitory activity
"CC(C)(C)c1ccc(-c2nc3[nH]c(CNc4ccc5ccccc5n4)cc(=O)n3n2)cc1 [4e, 2-(4-(tert-Butyl)phenyl)-5-((quinolin-2-ylamino)methyl)-[1,2,4]triazolo[1,5-a]pyrimidin-7(4H)-one]",mode of inhibition,[8],competitive inhibition
same,HREC migration,[9],blocked the migration ability
same,HREC tube formation,[10],blocked tube formation of HRECs
same,antiproliferative effect on ARPE19 cells,[11],did not have a substantial antiproliferative effect
same,COXIV subunit I levels in HRECs,[12],decreased COXIV levels
same,proliferation of iCEC2 cells,[5],more potent than NMPP
same,EC50,[13],98 µM
same,PPIX level in HRECs,[14],buildup of FECH substrate PPIX
same,heme level in HRECs,[14],decrease in heme
same,"ocular toxicity (fundus images, OCT)","[15]; day 0, 7 and 14 after laser, intravitreal",no obvious signs of toxicity
same,"decrease in lesion volume (agglutinin and GS-IB4 signal, choroidal flat mounts)","[15]; day 14, both tested doses (50 and 100 μM intravitreal)",> 50%
same,OCT lesion volume relative to control,"[15]; day 14, final intravitreal concentrations of 50 μM as well as 100 μM",significantly reduced
same,leakage on fluorescein angiography (FA),"[15]; day 14, qualitative",smaller
same,HREC proliferation (antiproliferative effect),[7],anti-proliferative
same,inhibitory activity against recombinant FECH,[6],showed inhibitory activity
same,IC50 value (range in words),[6]; [18],high nanomolar range
same,"apoptosis in HRECs (cleaved caspase-3, TUNEL)",[16],did not lead to apoptosis
same,PPIX accumulation in HRECs,[17],statistically significant PPIX accumulation
"CCCc1cc(=O)n2nc(CNc3ccc(Cl)cc3)nc2[nH]1 [5f, 2-(((4-Chlorophenyl)amino)methyl)-5-propyl-[1,2,4]triazolo[1,5-a]pyrimidin-7(4H)-one]",inhibitory activity against recombinant FECH,[6],potent FECH inhibitors
"CCCc1cc(=O)n2nc(CNc3ccc(F)c(Cl)c3)nc2[nH]1 [5i, 2-(((3-Chloro-4-fluorophenyl)amino)methyl)-5-propyl-[1,2,4]triazolo[1,5-a]pyrimidin-7(4H)-one]",HREC proliferation (antiproliferative effect),[7],did not affect HREC proliferation
same,inhibitory activity against recombinant FECH,[6],strongest inhibitory activity
"CCCc1cc(=O)n2nc(CNc3ccc(C)cc3)nc2[nH]1 [5c, 5-Propyl-2-((p-tolylamino)methyl)-[1,2,4]triazolo[1,5-a]pyrimidin-7(4H)-one]",HREC tube formation,[10],blocked tube formation of HRECs
same,HREC proliferation (antiproliferative effect),[7],anti-proliferative
same,IC50 value (range in words),[6]; [18],high nanomolar range
